Activity calls are given as the source filed them. No cut-off for these calls is given here.
Tests used:
A2780 = experiment: Antiproliferative activity against human A2780 cells after 96 hrs by Cell-Titer Blue assay; type: functional, cell-based; settings: A2780, 96 h
IGROV-1 [1] = experiment: Antiproliferative activity against wild type human IGROV1 cells after 96 hrs by Cell-Titer Blue assay; type: functional, cell-based; settings: IGROV-1, 96 h
[2] = target: T1, Reduced folate transporter (Homo sapiens) (UniProt P41440); experiment: Inhibition of human RFC2 expressed in human HeLa R1-11 cells assessed as reduction in [3H]MTX uptake at pH 7.2 at 10 uM measured over 2 mins relative to control; type: cell-based
T1 sequence (whole entry): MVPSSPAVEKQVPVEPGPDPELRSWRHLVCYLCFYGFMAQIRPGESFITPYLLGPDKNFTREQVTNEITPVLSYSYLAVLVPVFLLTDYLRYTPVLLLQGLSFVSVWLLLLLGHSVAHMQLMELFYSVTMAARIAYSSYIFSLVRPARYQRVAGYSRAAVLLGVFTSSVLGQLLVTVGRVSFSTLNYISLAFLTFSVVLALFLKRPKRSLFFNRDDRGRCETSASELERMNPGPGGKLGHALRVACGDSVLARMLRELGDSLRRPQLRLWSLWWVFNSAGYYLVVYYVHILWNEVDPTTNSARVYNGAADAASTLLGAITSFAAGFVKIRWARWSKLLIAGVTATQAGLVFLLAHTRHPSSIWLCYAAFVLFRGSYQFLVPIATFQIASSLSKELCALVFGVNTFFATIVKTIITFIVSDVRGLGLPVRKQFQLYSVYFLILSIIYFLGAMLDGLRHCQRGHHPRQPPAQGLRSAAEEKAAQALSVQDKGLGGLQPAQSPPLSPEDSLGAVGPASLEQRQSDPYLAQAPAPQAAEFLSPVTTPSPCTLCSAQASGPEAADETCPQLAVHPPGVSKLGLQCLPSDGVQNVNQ

IGROV-1 [3] = experiment: Antiproliferative activity against FRalpha […] human IGROV1 KD4 cells after 96 hrs by Cell-Titer Blue assay; type: functional, cell-based; settings: IGROV-1, 96 h
IGROV-1 [4] = experiment: Antiproliferative activity against human IGROV1 cells harboring non targeted control shRNA sequence after 96 hrs by Cell-Titer Blue assay; type: functional, cell-based; settings: IGROV-1, 96 h
IGROV-1 [5] = experiment: Antiproliferative activity against FRalpha […] human IGROV1 KD10 cells after 96 hrs by Cell-Titer Blue assay; type: functional, cell-based; settings: IGROV-1, 96 h
[6] = target: T1, Reduced folate transporter (Homo sapiens); experiment: Inhibition of human RFC2 expressed in human HeLa R1-11 cells assessed as reduction in [3H]MTX uptake at pH 7.2 at 1 uM measured over 2 mins relative to control; type: cell-based
IGROV-1 [7] = experiment: Anticlonogenic activity against human IGROV1 cells incubated for 24 hrs followed by compound wash out and measured after 10 days by methylene blue staining-based assay; type: functional, cell-based
In short: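 IGROV1 cells plated in folate-free RPMI 1640 (pH 7.2), 10% dialyzed FBS, 25 nM LCV. After 24 h adherence, exposed to drug (0–20 μM) for 24 h at pH 6.8 (25 mM PIPES/25 mM HEPES). Washed, then grown drug-free at pH 7.2 (100 mM HEPES) with 25 nM LCV for up to 10 days at 37 °C. Colonies stained with methylene blue and counted electronically. Values normalized to vehicle controls. Triplicate experiments.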

[8] = target: T2, Proton-coupled folate transporter (Homo sapiens) (UniProt Q96NT5); experiment: Inhibition of human PCFT expressed in Chinese hamster R2/PCFT4 cells assessed as reduction in [3H]MTX uptake at pH 5.5 at 10 uM measured over 2 mins relative to control; type: cell-based
T2 sequence (whole entry): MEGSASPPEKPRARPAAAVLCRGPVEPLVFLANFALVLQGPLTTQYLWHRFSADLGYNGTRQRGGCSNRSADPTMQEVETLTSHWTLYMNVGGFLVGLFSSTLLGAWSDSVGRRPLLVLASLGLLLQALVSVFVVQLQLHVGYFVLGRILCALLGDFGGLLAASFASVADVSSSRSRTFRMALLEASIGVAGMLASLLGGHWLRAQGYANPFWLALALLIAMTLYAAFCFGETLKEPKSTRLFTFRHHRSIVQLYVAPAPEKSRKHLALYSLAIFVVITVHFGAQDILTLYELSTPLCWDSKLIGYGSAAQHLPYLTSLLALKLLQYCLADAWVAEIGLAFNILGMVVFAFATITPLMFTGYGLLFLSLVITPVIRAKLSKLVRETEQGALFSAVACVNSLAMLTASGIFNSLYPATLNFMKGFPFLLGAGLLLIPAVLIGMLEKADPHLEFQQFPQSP

[9] = target: T2, Proton-coupled folate transporter (Homo sapiens); experiment: Inhibition of human PCFT expressed in Chinese hamster R2/PCFT4 cells assessed as reduction in [3H]MTX uptake at pH 5.5 at 1 uM measured over 2 mins relative to control; type: cell-based
IGROV-1 [10] = experiment: Antiproliferative activity against human IGROV1 cells at 1 to 1000 nM in presence of 60 uM adenosine after 96 hrs by Cell-Titer Blue assay; type: functional, cell-based
In short: (§1)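 IGROV1 cells, 2000/well, in folate-free RPMI 1640 with 10% dialyzed FBS, L-glutamine, 25 nM LCV. A range of drug concentrations was given with thymidine (10 μM), adenosine (60 μM) or AICA (320 μM) added. After 96 h, proliferation was measured by Cell-Titer Blue fluorescence. At least triplicate experiments.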

[11] = target: Folate receptor alpha (Homo sapiens) (UniProt P15328); experiment: Displacement of [3H]folic acid from human FRalpha expressed in Chinese hamster RT16 cells at 10 to 1000 nM after 15 mins; type: cell-based
In short: (§2)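 RT16 (FRα) or D4 (FRβ) CHO cells at ~80% confluence were washed with PBS at 4 °C, then with pH 3.5 acetate buffer to strip bound folate, then HEPES-buffered saline pH 7.4. Cells were incubated with 50 nM [³H]folic acid plus competitor (10–1000 nM) for 15 min at 4 °C, washed, and solubilized in NaOH. Bound radioactivity was normalized to protein.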

IGROV-1 [12] = experiment: Antiproliferative activity against human IGROV1 cells at 1 to 1000 nM in presence of 320 uM AICA after 96 hrs by Cell-Titer Blue assay; type: functional, cell-based; in short: as §1
IGROV-1 [13] = experiment: Antiproliferative activity against human IGROV1 cells at 1 to 1000 nM in presence of 10 uM thymidine after 96 hrs by Cell-Titer Blue assay; type: functional, cell-based; in short: as §1
[14] = target: T2, Proton-coupled folate transporter (Homo sapiens); experiment: Inhibition of human PCFT expressed in Chinese hamster R2/PCFT4 cells assessed as reduction in [3H]MTX uptake at pH 5.5 at 1 to 10 uM measured over 2 mins; type: cell-based
[15] = target: T3, Proton-coupled folate transporter (Homo sapiens, UniProt Q96NT5); experiment: Inhibition of human PCFT expressed in Chinese hamster R2/PCFT4 cells assessed as reduction in [3H]MTX uptake at pH 5.5 measured over 2 mins by Dixon plot analysis; type: cell-based
T3 sequence (Q96NT5 whole entry): T2 sequence (whole entry)
In short: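 Competitor concentrations ranged from 0.05 to 0.5 μM. Ki was obtained by Dixon plot. Mean ± SE of four independent experiments.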

[16] = Antiproliferative activity in Chinese hamster R2 cells deficient in RFC, PCFT, and FRalpha assessed as reduction in cell growth after 96 hrs by Cell-Titer Blue assay; type: cell-based; settings: Cricetulus griseus, R2, 96 h
[17] = target: Folate receptor beta (Homo sapiens) (UniProt P14207); experiment: Displacement of [3H]folic acid from human FRbeta expressed in Chinese hamster D4 cells at 10 to 1000 nM after 15 mins; type: cell-based; in short: as §2
Folate receptor beta (Homo sapiens), sequence (P14207 17-230 limits assumed): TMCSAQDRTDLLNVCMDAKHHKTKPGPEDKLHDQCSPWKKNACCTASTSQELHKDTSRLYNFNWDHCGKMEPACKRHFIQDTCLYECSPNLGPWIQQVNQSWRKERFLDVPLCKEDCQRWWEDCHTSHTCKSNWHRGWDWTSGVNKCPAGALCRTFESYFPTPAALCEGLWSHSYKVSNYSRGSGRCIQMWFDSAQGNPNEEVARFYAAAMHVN

Folate receptor alpha (Homo sapiens), sequence (P15328 25-234 limits assumed): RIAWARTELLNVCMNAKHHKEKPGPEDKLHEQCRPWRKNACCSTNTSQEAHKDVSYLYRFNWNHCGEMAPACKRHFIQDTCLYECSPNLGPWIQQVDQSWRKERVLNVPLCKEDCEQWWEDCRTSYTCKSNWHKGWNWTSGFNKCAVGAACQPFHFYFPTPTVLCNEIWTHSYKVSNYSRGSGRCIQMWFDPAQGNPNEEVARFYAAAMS

Row | inhibition [2] | inhibition [6] | IC50 (IGROV-1 [7]) [nM] | inhibition [8] | inhibition [9] | SMILES | IC50 (A2780) [nM] | IC50 (IGROV-1 [1]) [nM] | IC50 (IGROV-1 [3]) [nM] | IC50 (IGROV-1 [4]) [nM] | IC50 (IGROV-1 [5]) [nM] | Activity (IGROV-1 [10]) | inhibition [11] | Activity (IGROV-1 [12]) | Activity (IGROV-1 [13]) | inhibition [14] | Ki [15] [nM] | IC50 [16] [nM] | inhibition [17]
1 | inactive | inactive | > 20000 | – | – | Nc1nc2[nH]cc(CCc3ccc(C(=O)N[C@@H](CCC(=O)O)C(=O)O)cc3)c2c(=O)[nH]1 [PEMETREXED] | 39.4 | 104 | 46.6 | 71 | 22.2 | – | – | – | – | – | – | – | –
2 | inactive | inactive | – | 90 to 95% | 60 to 85% | Nc1nc2[nH]c(CCCCc3ccc(C(=O)N[C@@H](CCC(=O)O)C(=O)O)c(F)c3)cc2c(=O)[nH]1 | – | – | – | – | – | inactive | Active | inactive | Active | – | – | – | –
3 | inactive | inactive | – | Active | Active | Nc1nc2[nH]c(CCCc3ccc(C(=O)N[C@@H](CCC(=O)O)C(=O)O)cc3)cc2c(=O)[nH]1 | 2.72 | – | – | – | – | inactive | – | inactive | Active | Active | 630 | > 1000 | –

Row | SMILES | inhibition [2] | inhibition [6] | IC50 (IGROV-1 [7]) [nM] | inhibition [8] | inhibition [9] | IC50 (A2780) [nM] | IC50 (IGROV-1 [1]) [nM] | IC50 (IGROV-1 [3]) [nM] | IC50 (IGROV-1 [4]) [nM] | IC50 (IGROV-1 [5]) [nM] | Activity (IGROV-1 [10]) | inhibition [11] | Activity (IGROV-1 [12]) | Activity (IGROV-1 [13]) | inhibition [14] | Ki [15] [nM] | IC50 [16] [nM] | inhibition [17]
4 | Nc1nc2[nH]c(CCCCc3ccc(C(=O)N[C@@H](CCC(=O)O)C(=O)O)cc3)cc2c(=O)[nH]1 | inactive | inactive | – | – | – | 14.2 | – | – | – | > 1000 | – | – | – | – | – | – | – | –
5 | Nc1nc2[nH]c(CCCCc3csc(C(=O)N[C@@H](CCC(=O)O)C(=O)O)c3)cc2c(=O)[nH]1 | inactive | inactive | – | Active | Active | 28.8 | 54.3 | > 1000 | 40.7 | > 1000 | – | Active | – | – | Active | 360 | > 1000 | Active

From ChEMBL document CHEMBL4308835, “Fluorine-Substituted Pyrrolo[2,3- d]Pyrimidine Analogues with Tumor Targeting via Cellular Uptake by Folate Receptor α and the Proton-Coupled Folate Transporter and Inhibition of de Novo Purine Nucleotide Biosynthesis” (J Med Chem, 2018)
